We go through 13 compounds from ChEMBL document CHEMBL1131103, “Synthesis and biological evaluation of 2-acyl analogues of paclitaxel (Taxol)” (J Med Chem, 1998).

For orientation: IC50 means the concentration needed to halve the response being measured.

The species entered for assay [1] is Bos taurus. The assay can be described thus: Polymerizing activity of tubulin in glutamate against bovine brain tubulin homogenate was measured at 0.8M concentrations. It counts as functional. The method, boiled down: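 Bovine brain tubulin, purified to electrophoretic homogeneity, in 0.8 M monosodium glutamate (from 2 M stock, pH 6.6), room temperature, no GTP. Polymer removed by centrifugation. IC₅₀ = concentration reducing supernatant protein by 50% relative to drug-free control. Maximum 40 µM. At least three independent experiments, or at least two for IC₅₀ over 40 µM.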

For a further assay, the system named is ptx-10/22. In words: Relative resistance was measured against human paclitaxel-resistant cell lines. It counts as functional, cell-based. The note with it: 1A9(PTX22).
The species named for assay [2] is Bos taurus. In words: Polymerizing activity of tubulin in glutamate against bovine brain tubulin homogenate was measured at 0.4 M concentrations. It counts as functional. In short, it runs like this: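 Purified, electrophoretically homogeneous bovine brain tubulin assembled at room temperature without GTP or Mg²⁺ in 0.4 M monosodium glutamate (from 2 M stock, pH 6.6). Polymer pelleted by centrifugation. IC₅₀ = drug concentration lowering supernatant protein by 50% versus no-drug control. Up to 40 µM. At least three independent experiments, or at least two where IC₅₀ exceeded 40 µM.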

The subject of assay [3] is Panel colon (Carcinoma cell lines). In words: Cytotoxic activity was measured against human colon carcinoma cell lines. It counts as functional, cell-based. The method, boiled down:
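HCT116 colon carcinoma monolayers in 96-well plates, 48 h at 37 °C under 5% CO₂. Cell protein measured. IC₅₀ = concentration giving 50% inhibition of the increase in cell protein.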

Assay [4] concerns Panel ovarian (Carcinoma cell lines). The assay can be described thus: Cytotoxic activity was measured against human Ovarian carcinoma cell lines. It counts as functional, cell-based. The method, boiled down:
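Ovarian carcinoma line 1A9, a subclone of A2780, grown as monolayers in 96-well plates for 96 h at 37 °C, 5% CO₂. Cell protein quantitated (Skehan method). IC₅₀ = concentration inhibiting the increase in cell protein by 50%.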

For assay [5], the species on record is Bos taurus. In words: Polymerizing activity of microtubule protein against the twice cycled microtubule protein. It counts as functional. In short, it runs like this:
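Twice-cycled microtubule protein, stored in liquid nitrogen, at 1.0 mg/mL final in 0.1 M MES, 1 mM EGTA, 0.5 mM MgCl₂, pH 6.6, 37 °C, no GTP. Compound at 2.5, 5.0 and 10 µM. Absorbance read every 10 s and initial linear slopes taken. EC0.01 = interpolated concentration giving an initial slope of 0.01 A unit/min.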

Another assay deals with Burkitts lymphoma cell. The assay can be described thus: Cytotoxic activity against was measured human Burkitt lymphoma cell lines. It counts as functional, cell-based. The method, boiled down:
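CA46 Burkitt lymphoma cells in 5.0-mL suspension culture, counted after 24 h at 37 °C under 5% CO₂. IC₅₀ = drug concentration halving the increase in cell number. Highest concentration 100 nM. At least two independent experiments.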

For `CC(=O)O[C@H]1C(=O)[C@@]2(C)[C@H]([C@H](OC(=O)c3cccc(F)c3)[C@]3(O)C[C@H](OC(=O)[C@H](O)[C@@H](NC(=O)c4ccccc4)c4ccccc4)C(C)=C1C3(C)C)[C@]1(OC(C)=O)CO[C@@H]1C[C@@H]2O`, the IC50 in the assay filed under Bos taurus [1] was 2.6 relative to paclitaxel; in the assay listed under Bos taurus [2], 1.2 relative to paclitaxel; in assay [3], 0.45 relative to paclitaxel; in assay [4], 0.4 relative to paclitaxel. In the assay on ptx-10/22, this compound had a relative resistance of 0.96. The EC0.01 (relative to paclitaxel) in the assay filed under Bos taurus [5] came to 0.7.
As to `CC(=O)O[C@H]1C(=O)[C@@]2(C)[C@H]([C@H](OC(=O)c3ccc(F)c(F)c3)[C@]3(O)C[C@H](OC(=O)[C@H](O)[C@@H](NC(=O)c4ccccc4)c4ccccc4)C(C)=C1C3(C)C)[C@]1(OC(C)=O)CO[C@@H]1C[C@@H]2O`, the IC50 in the assay filed under Bos taurus [1] is 3.1 relative to paclitaxel; in the assay filed under Bos taurus [2], > 1.7 relative to paclitaxel; in the assay on Burkitts lymphoma cell it was 0.33 relative to paclitaxel; in assay [3] it was 2.7 relative to paclitaxel; in assay [4], 3.4 relative to paclitaxel. For the same compound, the relative resistance with ptx-10/22 was determined as 0.57. This compound yielded an EC0.01 (relative to paclitaxel) in the assay listed under Bos taurus [5] of 2.2.
In the case of `CC(=O)O[C@H]1C(=O)[C@@]2(C)[C@H]([C@H](OC(=O)c3cc(N=[N+]=[N-])cc(N=[N+]=[N-])c3)[C@]3(O)C[C@H](OC(=O)[C@H](O)[C@@H](NC(=O)c4ccccc4)c4ccccc4)C(C)=C1C3(C)C)[C@]1(OC(C)=O)CO[C@@H]1C[C@@H]2O`, the IC50 in the assay filed under Bos taurus [1] was 4 relative to paclitaxel; in the assay listed under Bos taurus [2] it was > 1.7 relative to paclitaxel; in the assay with Burkitts lymphoma cell, 1 relative to paclitaxel; in assay [3], 1.6 relative to paclitaxel; in assay [4], 1.3 relative to paclitaxel. The same compound yielded a relative resistance in the assay on ptx-10/22 of 0.4. Besides, the EC0.01 (relative to paclitaxel) in the assay listed under Bos taurus [5] came to 0.67.
On to `CC(=O)O[C@H]1C(=O)[C@@]2(C)[C@H]([C@H](OC(=O)c3cccc(OC(C)C)c3)[C@]3(O)C[C@H](OC(=O)[C@H](O)[C@@H](NC(=O)c4ccccc4)c4ccccc4)C(C)=C1C3(C)C)[C@]1(OC(C)=O)CO[C@@H]1C[C@@H]2O`, for which the IC50 in the assay listed under Bos taurus [1] was > 8.9 relative to paclitaxel; in the assay listed under Bos taurus [2], > 1.7 relative to paclitaxel; with Burkitts lymphoma cell, 1.3 relative to paclitaxel; in assay [3], 17 relative to paclitaxel; in assay [4] it was 15 relative to paclitaxel. Moreover, the relative resistance in the assay on ptx-10/22 is 0.29. Moreover, the EC0.01 (relative to paclitaxel) in the assay filed under Bos taurus [5] was greater than 140.
With `CC(=O)O[C@H]1C(=O)[C@@]2(C)[C@H]([C@H](OC(=O)c3cccc([N+](=O)[O-])c3)[C@]3(O)C[C@H](OC(=O)[C@H](O)[C@@H](NC(=O)c4ccccc4)c4ccccc4)C(C)=C1C3(C)C)[C@]1(OC(C)=O)CO[C@@H]1C[C@@H]2O`, the 50% inhibitory concentration (IC50) in the assay filed under Bos taurus [1] was 1.6 relative to paclitaxel; in the assay listed under Bos taurus [2] it was > 1.7 relative to paclitaxel; in the assay with Burkitts lymphoma cell, 1 relative to paclitaxel; in assay [3] it was 0.88 relative to paclitaxel; in assay [4] it was 1.3 relative to paclitaxel. Moreover, the relative resistance in the assay with ptx-10/22 was found to be 0.76. In the assay listed under Bos taurus [5], this compound displayed an EC0.01 (relative to paclitaxel) of 0.69.
Turning to `CC(=O)O[C@H]1C(=O)[C@@]2(C)[C@H]([C@H](OC(=O)c3cc(F)c(F)cc3F)[C@]3(O)C[C@H](OC(=O)[C@H](O)[C@@H](NC(=O)c4ccccc4)c4ccccc4)C(C)=C1C3(C)C)[C@]1(OC(C)=O)CO[C@@H]1C[C@@H]2O`, the IC50 in the assay filed under Bos taurus [1] is 3.1 relative to paclitaxel; in the assay listed under Bos taurus [2] it was > 1.7 relative to paclitaxel; in the assay on Burkitts lymphoma cell it was 1 relative to paclitaxel; in assay [3], 1.9 relative to paclitaxel; in assay [4], 3.1 relative to paclitaxel. This compound also returned a relative resistance in the assay with ptx-10/22 of 0.48. For the same compound, in the assay listed under Bos taurus [5], the EC0.01 (relative to paclitaxel) was determined as 1.5.
`CSc1cccc(C(=O)O[C@H]2[C@@H]3[C@]4(OC(C)=O)CO[C@@H]4C[C@H](O)[C@@]3(C)C(=O)[C@H](OC(C)=O)C3=C(C)[C@@H](OC(=O)[C@H](O)[C@@H](NC(=O)c4ccccc4)c4ccccc4)C[C@]2(O)C3(C)C)c1`: the IC50 in the assay filed under Bos taurus [1] was 2.7 relative to paclitaxel; in the assay filed under Bos taurus [2], > 1.7 relative to paclitaxel; in the assay on Burkitts lymphoma cell, 1 relative to paclitaxel; in assay [4], 3.3 relative to paclitaxel. Further, the relative resistance in the assay on ptx-10/22 amounted to 0.52.
On to `COc1ccccc1C(=O)O[C@H]1[C@@H]2[C@]3(OC(C)=O)CO[C@@H]3C[C@H](O)[C@@]2(C)C(=O)[C@H](OC(C)=O)C2=C(C)[C@@H](OC(=O)[C@H](O)[C@@H](NC(=O)c3ccccc3)c3ccccc3)C[C@]1(O)C2(C)C`, for which the half-inhibitory concentration (IC50) is 1.2 relative to paclitaxel in the assay listed under Bos taurus [1]; > 1.7 relative to paclitaxel in the assay listed under Bos taurus [2]; 0.67 relative to paclitaxel in the assay on Burkitts lymphoma cell; 1.9 relative to paclitaxel in assay [3]; 1.4 relative to paclitaxel in assay [4]. For the same compound, the relative resistance with ptx-10/22 stood at 0.95. The compound further gave an EC0.01 (relative to paclitaxel) in the assay filed under Bos taurus [5] of 1.5.
Take `CC(=O)O[C@H]1C(=O)[C@@]2(C)[C@H]([C@H](OC(=O)c3cccc(C(F)(F)F)c3)[C@]3(O)C[C@H](OC(=O)[C@H](O)[C@@H](NC(=O)c4ccccc4)c4ccccc4)C(C)=C1C3(C)C)[C@]1(OC(C)=O)CO[C@@H]1C[C@@H]2O`: the IC50 is 6.7 relative to paclitaxel in the assay listed under Bos taurus [1]; > 1.7 relative to paclitaxel in the assay filed under Bos taurus [2]; 0.67 relative to paclitaxel in the assay on Burkitts lymphoma cell; 3 relative to paclitaxel in assay [3]; 1.4 relative to paclitaxel in assay [4]. For the same compound, the EC0.01 (relative to paclitaxel) in the assay listed under Bos taurus [5] stood at 1.3.
For the compound `COc1cc(OC)cc(C(=O)O[C@H]2[C@@H]3[C@]4(OC(C)=O)CO[C@@H]4C[C@H](O)[C@@]3(C)C(=O)[C@H](OC(C)=O)C3=C(C)[C@@H](OC(=O)[C@H](O)[C@@H](NC(=O)c4ccccc4)c4ccccc4)C[C@]2(O)C3(C)C)c1`, the 50% inhibitory concentration (IC50) in the assay filed under Bos taurus [1] was 4.7 relative to paclitaxel; in the assay filed under Bos taurus [2] it was > 1.7 relative to paclitaxel; in the assay with Burkitts lymphoma cell, 1 relative to paclitaxel; in assay [3], 5.4 relative to paclitaxel; in assay [4], 3.3 relative to paclitaxel. Further, the relative resistance in the assay on ptx-10/22 worked out at 0.57. Moreover, the EC0.01 (relative to paclitaxel) in the assay filed under Bos taurus [5] amounted to 2.6.
For the compound `COc1cccc(C(=O)O[C@H]2[C@@H]3[C@]4(OC(C)=O)CO[C@@H]4C[C@H](O)[C@@]3(C)C(=O)[C@H](OC(C)=O)C3=C(C)[C@@H](OC(=O)[C@H](O)[C@@H](NC(=O)c4ccccc4)c4ccccc4)C[C@]2(O)C3(C)C)c1OC`, the IC50 is > 8.9 relative to paclitaxel in the assay filed under Bos taurus [1]; > 1.7 relative to paclitaxel in the assay listed under Bos taurus [2]; > 3.3 relative to paclitaxel in the assay on Burkitts lymphoma cell; 59 relative to paclitaxel in assay [3]; > 48 relative to paclitaxel in assay [4]. Also, the EC0.01 (relative to paclitaxel) in the assay listed under Bos taurus [5] is greater than 270.
Regarding `CC(=O)O[C@H]1C(=O)[C@@]2(C)[C@H]([C@H](OC(=O)c3cccc(I)c3)[C@]3(O)C[C@H](OC(=O)[C@H](O)[C@@H](NC(=O)c4ccccc4)c4ccccc4)C(C)=C1C3(C)C)[C@]1(OC(C)=O)CO[C@@H]1C[C@@H]2O`, the IC50 in the assay filed under Bos taurus [1] is 3.1 relative to paclitaxel; in the assay listed under Bos taurus [2], > 1.7 relative to paclitaxel; with Burkitts lymphoma cell, 2.3 relative to paclitaxel; in assay [3], 0.85 relative to paclitaxel; in assay [4], 1.6 relative to paclitaxel. This compound showed a relative resistance with ptx-10/22 of 0.35. In addition, in the assay listed under Bos taurus [5], the EC0.01 (relative to paclitaxel) was 0.79.
In the case of `CC(=O)O[C@H]1C(=O)[C@@]2(C)[C@H]([C@H](OC(=O)c3cc([N+](=O)[O-])cc([N+](=O)[O-])c3)[C@]3(O)C[C@H](OC(=O)[C@H](O)[C@@H](NC(=O)c4ccccc4)c4ccccc4)C(C)=C1C3(C)C)[C@]1(OC(C)=O)CO[C@@H]1C[C@@H]2O`, the IC50 is > 8.9 relative to paclitaxel in the assay listed under Bos taurus [1]; > 1.7 relative to paclitaxel in the assay filed under Bos taurus [2]; 2.3 relative to paclitaxel in the assay with Burkitts lymphoma cell; 3.1 relative to paclitaxel in assay [3]; 20 relative to paclitaxel in assay [4]. The EC0.01 (relative to paclitaxel) in the assay filed under Bos taurus [5] amounted to 4.2.
